According to ChEMBL document CHEMBL4613315, “Design of First-in-Class Dual EZH2/HDAC Inhibitor: Biochemical Activity and Biological Evaluation in Cancer Cells” (ACS Med Chem Lett, 2020):

Key:
[1] = Cell cycle arrest in human RH4 cells assessed as subG1 accumulation at 28 uM incubated for 72 hrs by propidium iodide staining based flow cytometry (reference value: 1.9 %); format: functional
Histone deacetylase 2 = Histone deacetylase 2 (Homo sapiens, UniProt Q92769)
U-937 [2] = test: Cytotoxicity against human U937 cells assessed as reduction in cell viability incubated for 72 hrs by CellTiter-Glo Luminescent cell viability assay; format: functional, cell-based; conditions: U-937, 72 h
U-937 [3] = test: Cell cycle arrest in human U937 cells assessed as subG1 accumulation at 25 uM incubated for 72 hrs by propidium iodide staining based flow cytometry (reference value: 4.9 %); format: functional
[4] = Induction of apoptosis in human RH4 cells assessed as early apoptotic cells at 14 uM incubated for 72 hrs by annexin V-FITC staining based flow cytometry (reference value: 10.8 %); format: functional
Histone deacetylase 5 = Histone deacetylase 5 (Homo sapiens, UniProt Q9UQL6); test: Inhibition of human recombinant HDAC5 using AMC-K(TFA)GL as substrate by fluorescence based assay
Histone deacetylase 5, sequence (Q9UQL6 whole entry): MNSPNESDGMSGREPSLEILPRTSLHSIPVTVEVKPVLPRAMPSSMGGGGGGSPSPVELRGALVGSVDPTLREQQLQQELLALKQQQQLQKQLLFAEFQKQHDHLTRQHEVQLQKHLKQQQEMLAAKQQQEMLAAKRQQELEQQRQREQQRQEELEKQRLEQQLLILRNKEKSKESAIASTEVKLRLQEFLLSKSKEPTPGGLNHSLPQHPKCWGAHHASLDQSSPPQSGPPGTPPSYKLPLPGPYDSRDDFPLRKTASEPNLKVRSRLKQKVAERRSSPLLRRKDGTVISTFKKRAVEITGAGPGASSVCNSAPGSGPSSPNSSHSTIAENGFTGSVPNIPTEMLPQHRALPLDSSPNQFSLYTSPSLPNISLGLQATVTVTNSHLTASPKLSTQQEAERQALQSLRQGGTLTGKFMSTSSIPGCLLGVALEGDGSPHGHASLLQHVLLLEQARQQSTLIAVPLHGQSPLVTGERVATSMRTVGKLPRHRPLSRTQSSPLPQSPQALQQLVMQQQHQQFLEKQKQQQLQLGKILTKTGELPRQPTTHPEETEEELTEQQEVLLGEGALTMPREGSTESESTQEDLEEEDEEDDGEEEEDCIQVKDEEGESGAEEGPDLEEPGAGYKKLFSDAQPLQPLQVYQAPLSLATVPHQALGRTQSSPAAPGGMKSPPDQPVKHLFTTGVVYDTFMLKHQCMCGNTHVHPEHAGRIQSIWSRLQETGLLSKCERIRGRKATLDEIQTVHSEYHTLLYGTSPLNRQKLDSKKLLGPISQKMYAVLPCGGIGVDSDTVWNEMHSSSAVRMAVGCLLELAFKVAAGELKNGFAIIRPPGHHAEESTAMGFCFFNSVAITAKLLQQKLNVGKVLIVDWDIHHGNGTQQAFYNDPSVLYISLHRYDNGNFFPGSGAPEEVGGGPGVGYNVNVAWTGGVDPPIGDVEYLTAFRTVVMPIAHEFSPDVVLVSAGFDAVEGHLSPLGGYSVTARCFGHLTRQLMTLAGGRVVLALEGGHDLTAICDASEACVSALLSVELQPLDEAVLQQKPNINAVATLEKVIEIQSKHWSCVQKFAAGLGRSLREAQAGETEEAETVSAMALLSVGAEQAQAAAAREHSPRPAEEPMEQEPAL

U-937 [5] = test: Cytotoxicity against human U937 cells assessed as reduction in cell viability at 10 uM incubated for 96 hrs by CellTiter-Glo Luminescent cell viability assay relative to control; format: functional; conditions: U-937, 96 h
Procedure, shortened: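 Viability of U937 (5–25 μM) and RH4 (5–35 μM) cells after 48, 72 and 96 h of treatment at increasing concentrations.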

U-937 [6] = test: Induction of apoptosis in human U937 cells assessed as necrotic cells at 25 uM incubated for 72 hrs by annexin V-FITC staining based flow cytometry (reference value: 0.5 %); format: functional
U-937 [7] = test: Induction of apoptosis in human U937 cells assessed as early apoptotic cells at 10 uM incubated for 72 hrs by annexin V-FITC staining based flow cytometry (reference value: 3.4 %); format: functional
[8] = Induction of apoptosis in human RH4 cells assessed as necrotic cells at 28 uM incubated for 72 hrs by annexin V-FITC staining based flow cytometry (reference value: 0.4 %); format: functional
[9] = Cell cycle arrest in human RH4 cells assessed as S accumulation at 28 uM incubated for 72 hrs by propidium iodide staining based flow cytometry (reference value: 29.9 %); format: functional
U-937 [10] = test: Cytotoxicity against human U937 cells assessed as reduction in cell viability at 10 uM in presence of vorinostat incubated for 72 hrs by CellTiter-Glo Luminescent cell viability assay relative to control; format: functional; conditions: U-937, 72 h
Procedure, shortened: (§1)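 Viability after 72 h of single-agent or combined treatment with the HDAC inhibitor (0.05–0.25 μM) and the EZH2 inhibitor. EZH2 inhibitor range: U937 5–25 μM; RH4 10–50 μM. Synergy was assessed by combination index and isobologram analysis.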

[11] = molecular target: T1, Histone-lysine N-methyltransferase EZH2 (Homo sapiens, UniProt Q15910); test: Inhibition of EZH2 in human RH4 cells assessed as H3K27me3 level at 50 uM incubated for 96 hrs by Western blot analysis; format: cell-based
T1 sequence (Q15910 whole entry, looked up): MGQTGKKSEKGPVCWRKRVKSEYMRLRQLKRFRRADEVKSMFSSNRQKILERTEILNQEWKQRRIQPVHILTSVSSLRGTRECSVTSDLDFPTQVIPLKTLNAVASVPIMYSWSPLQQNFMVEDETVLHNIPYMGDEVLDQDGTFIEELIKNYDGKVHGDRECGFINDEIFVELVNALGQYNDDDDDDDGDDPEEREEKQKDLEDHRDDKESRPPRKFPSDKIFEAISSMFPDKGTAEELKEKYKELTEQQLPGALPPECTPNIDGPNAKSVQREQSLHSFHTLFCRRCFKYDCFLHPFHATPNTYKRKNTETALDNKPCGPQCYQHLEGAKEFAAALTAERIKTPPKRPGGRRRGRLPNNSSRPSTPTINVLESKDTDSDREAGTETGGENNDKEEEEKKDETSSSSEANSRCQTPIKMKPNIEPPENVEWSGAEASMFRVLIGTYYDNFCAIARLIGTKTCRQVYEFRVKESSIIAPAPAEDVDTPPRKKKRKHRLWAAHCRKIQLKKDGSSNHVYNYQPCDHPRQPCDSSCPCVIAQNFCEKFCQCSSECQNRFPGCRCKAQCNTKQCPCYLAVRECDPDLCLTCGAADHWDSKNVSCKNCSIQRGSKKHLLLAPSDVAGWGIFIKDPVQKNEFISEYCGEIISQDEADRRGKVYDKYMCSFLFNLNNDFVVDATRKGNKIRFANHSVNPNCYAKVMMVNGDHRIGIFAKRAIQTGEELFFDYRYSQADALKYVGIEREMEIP

[12] = Cytotoxicity against human RH4 cells assessed as combinational index measured at fraction affected value of 0.63 in presence of vorinostat at 50 uM incubated for 72 hrs by CellTiter-Glo Luminescent cell viability assay; format: functional; procedure, shortened: as §1
[13] = Cytotoxicity against human RH4 cells assessed as reduction in cell viability at 50 uM incubated for 72 hrs by CellTiter-Glo Luminescent cell viability assay relative to control; format: functional; conditions: Rh4, 72 h
[14] = molecular target: T1, Histone-lysine N-methyltransferase EZH2; test: Inhibition of EZH2 in human U937 cells assessed as H3K27me3 level at 50 uM in presence of vorinostat incubated for 120 hrs by Western blot analysis (reference value: 1); format: cell-based; conditions: U-937
Procedure, shortened: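 U937 leukemia cells given EZH2 inhibitor 50 μM together with HDAC inhibitor 0.5 μM; Western blot at 96 and 120 h for H3K27me3 or acetyl-H3, actin as loading control; densitometry normalized to loading control then to DMSO vehicle.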

[15] = molecular target: T1, Histone-lysine N-methyltransferase EZH2; test: Inhibition of EZH2 in human RH4 cells assessed as H3K27me3 level at 50 uM in presence of vorinostat incubated for 96 hrs by Western blot analysis (reference value: 1); format: cell-based
Procedure, shortened: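 RH4 cells co-treated with EZH2 inhibitor at 50 μM plus HDAC inhibitor at 0.15 μM; Western blot after 72 or 96 h for H3K27me3 or acetyl-tubulin, vinculin loading control; densitometry normalized to loading control then DMSO vehicle.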

Histone deacetylase 2, sequence (Q92769 whole entry): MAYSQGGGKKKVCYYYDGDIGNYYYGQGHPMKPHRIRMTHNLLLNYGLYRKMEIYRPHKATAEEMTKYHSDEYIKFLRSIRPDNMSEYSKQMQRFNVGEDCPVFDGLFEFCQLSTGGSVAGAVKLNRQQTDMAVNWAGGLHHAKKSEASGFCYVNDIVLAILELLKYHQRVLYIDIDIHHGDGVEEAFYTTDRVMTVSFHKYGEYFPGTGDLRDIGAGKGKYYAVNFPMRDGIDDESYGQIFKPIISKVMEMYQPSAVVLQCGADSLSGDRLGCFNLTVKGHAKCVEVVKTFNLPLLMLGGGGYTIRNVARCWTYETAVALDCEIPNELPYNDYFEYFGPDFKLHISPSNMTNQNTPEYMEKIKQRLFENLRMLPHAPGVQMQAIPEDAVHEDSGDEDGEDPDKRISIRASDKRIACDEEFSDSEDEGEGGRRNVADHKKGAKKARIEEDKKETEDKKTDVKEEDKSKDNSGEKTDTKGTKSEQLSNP

Structure (SMILES)	Activity [1] [%]	IC50 (Histone deacetylase 2) [µM]	IC50 (U-937 [2]) [µM]	Activity (U-937 [3]) [%]	Activity [4] [%]	IC50 (Histone deacetylase 5) [µM]	inhibition at 10 µM (U-937 [5]) [%]	Activity (U-937 [6]) [%]	Activity (U-937 [7]) [%]	Activity [8] [%]	Activity [9] [%]	inhibition at 10 µM (U-937 [10]) [%]	fold change (FC) [11]	CI [12]	inhibition at 50 µM [13] [%]	fold change (FC) [14]	fold change (FC) [15]
Cc1cc(C)c(CNC(=O)c2cc(C)n(-c3cccc(NC(=O)CCCCCCC(=O)NO)c3)c2C)c(=O)[nH]1	28.1	1.33	9	36.1	13.8	16.6	60	0.3	4.2	0.4	19.8						
Cc1cc(C)c(CNC(=O)c2cc(C)n(-c3ccccc3)c2C)c(=O)[nH]1												70	0.3	0.54	> 30	0.6	0.2
